A selection: hits, their analogues and other compounds. The true share with any hit is near 2.8%.
DENV2 CPE rescue: inhibitors of DENV2 cytopathic effect, primary screen, cell-based, plate reader, single concentration. DENV2-infected cells, cytopathic effect rescue. 1.7% of 350,000 active. CPE inhibition, % at 9.99 µM; in the data active = CPE inhibition above about 20%, passing the limit was not always enough; inconclusive = no clear call, values can overlap the other calls; tested in BHK-21 cells;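 also: 0% = median of neutral control wells and 100% = median of positive control wells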
SIRT5 block: SIRT5 desuccinylase inhibitors, primary screen, biochemical, fluorescence imaging, single point, set 5; AID 652115, 2013; inhibition, % at 15 µM; Purified SirT5, succinyl-peptide AMC, trypsin-coupled fluorescence; 1.1% of 330,000 active; NAD-dependent protein deacylase sirtuin-5, mitochondrial (Homo sapiens), Q9NXA8; in the data active = inhibition above about 15%; inconclusive = no clear call, values can overlap the other calls
Target sequence (Q9NXA8 whole entry, looked up): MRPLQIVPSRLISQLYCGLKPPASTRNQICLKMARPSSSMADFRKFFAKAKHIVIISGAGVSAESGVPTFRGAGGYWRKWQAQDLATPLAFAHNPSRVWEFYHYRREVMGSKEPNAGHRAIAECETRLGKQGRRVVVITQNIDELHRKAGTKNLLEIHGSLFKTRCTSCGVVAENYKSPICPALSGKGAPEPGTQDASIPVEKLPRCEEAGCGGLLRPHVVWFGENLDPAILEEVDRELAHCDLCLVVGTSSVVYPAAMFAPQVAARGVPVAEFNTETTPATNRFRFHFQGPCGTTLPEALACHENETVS
E-selectin induc: E-selectin induction in HUVECs, primary screen, imaging, HUVEC, immunofluorescence imaging, single point. P16581. normalized: neutral wells 0, TNF-alpha wells 100. activation, % at 7.58 µM. 0.37% of 260,000 active. AID 686992, 2013;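 active = mean E-selectin-positive cell signal at least 10% of the positive control, reached in at least 60% of replicates, without over 20% cell loss; inconclusive = no rule given, readout overlaps actives, possibly toxicity-flagged; inactive = the rest, including those meeting only one limit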
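material = human umbilical vein endothelial cells (HUVEC), E-selectin induction | quantity = 3,000 cells/well | medium = EGM-2 growth medium on 0.1% gelatin-coated wells | technique = immunofluorescence imaging | read-out basis = % PE-positive cells | control set = TNF-alpha positive control, DMSO neutral control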
* = called active by the depositor; ? = inconclusive; nt = no result shown.

SMILES	DENV2 CPE rescue	SIRT5 block	E-selectin induc
O=C(CCC(=O)Nc1cccc(Cl)c1)N/N=C/c1cc([N+](=O)[O-])ccc1O	nt	15.4*	nt
C/C=C/c1ccc2c(c1)O[C@H](CN(C)C(=O)NC1CCCCC1)[C@H](C)CN([C@H](C)CO)S2(=O)=O	1.5	6.7	-0.3
CN1c2ccc(C#Cc3cccnc3)cc2[C@@H]2[C@@H](CCN2C(=O)C2CCC2)[C@H]1CO	-7.5	-6.4	63.5*
C[C@@H]1CN([C@@H](C)CO)C(=O)c2cc(NC(=O)NC3CCCCC3)ccc2O[C@@H]1CN(C)CC1CCCCC1	60.5*	-1.2	nt
CC(C)NC(=O)N[C@@H]1C=C[C@H](CC(=O)NCCN2CCCC2)O[C@@H]1CO	-2.3	-0.8	0.7
Cc1cccc(-c2ccc([C@@H]3[C@@H](CO)N4CCCCN(S(=O)(=O)c5cccs5)C[C@@H]34)cc2)c1	0.7	8.2	-0.1
C[C@@H]1CN([C@@H](C)CO)C(=O)c2cc(-c3ccccc3F)cnc2O[C@H]1CN(C)C(=O)CN(C)C	-8.1	-3.3	-0.3
CN1C(=O)c2cc(NC(=O)c3ccccc3Cl)ccc2OC[C@@H]2O[C@H](CC(=O)O)CC[C@@H]21	-3.3	-0.2	-0.1
COc1ccc(C2CC(=O)c3c(O)cc(O)cc3O2)cc1O (stereo not drawn)	23.5*	2.7	nt
C[C@@H]1CN([C@H](C)CO)C(=O)c2cc(C3=CCCCC3)cnc2O[C@@H]1CN(C)C(=O)c1cccnc1	nt	nt	0.1
COCC(=O)N1C[C@H]2CON(C)[C@H]2C[C@H]1c1cccc(-c2ccc(C#N)cc2)c1	-6.4	-1.2	-0.1
COC(=O)[C@H]1[C@H](CO)[C@H]2Cn3c(ccc(C4=CCCCC4)c3=O)[C@H]2N1CC1CCCCC1	?	3.4	-0.3
CCC[N+](CC#Cc1ccccc1)(CCC)CC(=O)c1ccc(Cl)cc1	45.8*	nt	nt
C[C@@H]1CN([C@@H](C)CO)C(=O)c2c(c3ccccc3n2C)-c2ccccc2CO[C@@H]1CN(C)Cc1ccc2c(c1)OCO2	-6.7	20.2*	-0.6
C[C@H](CO)N1C[C@H](C)[C@H](CN(C)Cc2ccc(Cl)c(Cl)c2)Oc2ccc(NC(=O)Nc3ccc(C(F)(F)F)cc3)cc2CC1=O	-3.6	-1.4	2.2
O=C1CN(S(=O)(=O)Cc2ccccc2)C[C@H]2[C@@H](c3ccc(C#Cc4ccccc4)cc3)[C@H](CO)N12	-2.8	15.7*	-0.2
COc1ccc(Cl)cc1S(=O)(=O)N1CCN=C1C	?	-1.1	1.0
N#C[C@@H]1[C@@H](c2ccccc2-c2cccc(F)c2)[C@@H](CO)N1C(=O)C1CCC1	29.2*	1.9	-0.1
C[C@H](CO)N1C[C@H](C)[C@H](CN(C)C(=O)Nc2ccc(F)cc2)Oc2cc(-c3ccc(F)cc3)ccc2S1(=O)=O	nt	nt	1.2
COc1ccccc1C#Cc1ccc2c(c1)[C@@H]1[C@@H](CCN1C(=O)CN1CCOCC1)[C@H](CO)N2	-1.0	-3.1	0.4
C[C@@H]1CCCCO[C@@H](CN(C)Cc2ccc(C(F)(F)F)cc2)[C@H](C)CN([C@H](C)CO)C(=O)c2cc(NS(=O)(=O)c3ccccc3)ccc2O1	0.9	18.0*	-0.1
CC(C)n1c(SCc2ccccc2F)nc2c1c(=O)n(C)c(=O)n2C	-10.5	nt	nt
C[C@H]1CN([C@@H](C)CO)C(=O)c2cccc(NC(=O)Nc3ccc(F)cc3)c2O[C@@H]1CN(C)Cc1ccc(Oc2ccccc2)cc1	-1.3	0.0	2.6
CC(C)NC(=O)N(C)C[C@H]1Oc2cc(C#Cc3cccc(F)c3)ccc2S(=O)(=O)N([C@H](C)CO)C[C@H]1C	?	7.4	0.4
O=C(NCC1CC1)[C@@H]1[C@@H](CO)[C@@H]2Cn3c(ccc(C4=CCCC4)c3=O)[C@@H]2N1Cc1ccccc1F	5.3	0.5	-0.5
SMILES	DENV2 CPE rescue	SIRT5 block	E-selectin induc
O=C(C[C@H]1CC[C@H]2[C@@H](COC[C@H](O)CN2C(=O)Nc2ccc(C(F)(F)F)cc2)O1)NC1Cc2ccccc2C1	11.6	1.7	0.4
CCCCC[C@@H](C)N1C[C@@H](COCc2ccccc2)Oc2cc(N3CC[C@H](N(C)C)C3)ccc2S1(=O)=O	-7.6	-2.5	0.2
CC(=O)NC[C@@H]1[C@@H](c2ccc(-c3ccccc3)cc2)[C@@H](CO)N1C(=O)C1CC1	-15.9	-1.1	0.1
CCn1c(C)c(C)c2cc(C(=O)NCCN3CCOCC3)ccc21	-6.4	0.3	nt
CCOC(=O)CNc1nc(Oc2ccc(=O)n(C)n2)nc(N(CC)CC)n1	-2.6	-3.2	nt
Cc1csc(NC(=O)Cc2ccccc2[N+](=O)[O-])n1	-1.0	16.8*	1.2
CCCNC(=O)Nc1ccc2c(c1)C(=O)N(C)C[C@H](OC)[C@@H](C)CN(C(C)=O)[C@H](C)CO2	-6.7	0.9	1.7
CCCNC(=O)Nc1ccc2c(c1)C(=O)N(C)C[C@H](OC)[C@@H](C)CN(Cc1ccc(-c3ccccn3)cc1)[C@@H](C)CO2	nt	nt	-0.2
C[C@H]1CN([C@@H](C)CO)C(=O)c2cc(NC(=O)Nc3ccccc3)ccc2O[C@H]1CN(C)CC1CCCCC1	10.7	-3.5	-0.1
C[C@@H]1CN([C@H](C)CO)C(=O)c2ccccc2-c2ccccc2CO[C@H]1CN(C)C(=O)c1cc(Cl)cc(Cl)c1	28.7*	4.8	-0.3
C[C@@H]1CN([C@@H](C)CO)C(=O)c2cc(NC(=O)CCN3CCOCC3)ccc2O[C@@H]1CN(C)C(=O)NC1CCCCC1	-8.5	-4.5	-7.4
COc1ccc2c3c([nH]c2c1)[C@H](CO)NCC31CN(C(=O)Nc2ccc3c(c2)OCO3)C1	-7.8	-2.8	0.2
C/C=C/c1cnc2c(c1)C(=O)N([C@H](C)CO)C[C@@H](C)[C@@H](CN(C)Cc1ccc(F)cc1)O2	3.7	1.1	3.8
C[C@@H]1CN([C@H](C)CO)C(=O)c2cc(NS(=O)(=O)c3ccc(Cl)cc3)ccc2O[C@@H](C)CCCCO[C@H]1CN(C)Cc1ccc(C(F)(F)F)cc1	-2.6	9.8	-0.1
O=C(C[C@H]1CC[C@@H]2[C@H](COC[C@H](O)CN2C(=O)c2ccc3c(c2)OCO3)O1)NC1Cc2ccccc2C1	23.7*	-1.3	-0.1
C[C@@H]1CCCCO[C@H](CN(C)C(=O)CCC(F)(F)F)[C@H](C)CN([C@H](C)CO)C(=O)c2cc(NS(=O)(=O)c3ccccc3)ccc2O1	?	-3.4	-0.1
COc1ccc(NC(=O)Nc2ccc3c(c2)C(=O)N([C@H](C)CO)C[C@@H](C)[C@@H](CN(C)S(=O)(=O)c2ccc(F)cc2)O3)cc1	-6.3	nt	40.3*
CC(C)CC#Cc1ccc2c(c1)O[C@H](CN(C)C(=O)c1cnccn1)[C@H](C)CN([C@H](C)CO)S2(=O)=O	-4.5	2.0	0.3
CC(C)CC#Cc1cnc2c(c1)C(=O)N([C@@H](C)CO)C[C@H](C)[C@@H](CN(C)Cc1ccc(C(=O)O)cc1)O2	-0.9	-6.7	-0.1
C[C@@H]1CCCCO[C@H](CN(C)C(=O)Nc2ccc(F)cc2)[C@H](C)CN([C@@H](C)CO)C(=O)c2cc(NC(=O)Nc3cccc4ccccc34)ccc2O1	-0.8	5.8	0.3
COc1ccc(NC(=O)Nc2cccc3c2O[C@@H](CN(C)C(=O)NC2CCCCC2)[C@H](C)CN([C@H](C)CO)C3=O)cc1	4.3	-2.1	49.2*

Screens (PubChem)
